# Laboratory results taken from ChEMBL document CHEMBL4261561, “Thiosemicarbazone-based selective proliferation inactivators inhibit gastric cancer cell growth, invasion, and migration” (Medchemcomm, 2017).
# The source made the active and inactive calls. The calls are words filed in the database; no cut-off is given here.
# Legend:
# MCF7 = test: Antiproliferative activity against human MCF7 cells after 72 hrs by MTT assay; assay type: functional, cell-based; conditions: MCF7, 72 h
# In short: (§1)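 Exponentially growing cells were seeded at about 3×10^3 per well and left 24 h, then given fresh medium with a range of compound concentrations for 72 h. MTT solution (5 mg/mL) was added for another 4 h. Medium was removed, formazan was dissolved in DMSO, and absorbance was read at 570 nm. IC50 was derived statistically.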
# SMMC-7721 = test: Antiproliferative activity against human SMMC7721 cells after 72 hrs by MTT assay; assay type: functional, cell-based; conditions: SMMC-7721, 72 h; in short: as §1
# MGC-803 [1] = test: Antiproliferative activity against human MGC803 cells after 72 hrs by MTT assay; assay type: functional, cell-based; conditions: MGC-803, 72 h; in short: as §1
# MGC-803 [2] = test: Induction of apoptosis in human MGC803 cells assessed as late apoptotic cells at 0.5 uM after 48 hrs by Annexin-V/propidium iodide staining based flow cytometric analysis (reference value: 0.3%); assay type: functional
# MGC-803 [3] = test: Induction of apoptosis in human MGC803 cells assessed as chromatin shrinkage up to 0.5 uM after 48 hrs by Hoechst 33258 staining based fluorescence microscopic method; assay type: functional, cell-based
# In short: (§2)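 About 2×10^5 MGC-803 cells per well were treated after attachment with increasing compound concentrations for 48 h. They were fixed and stained with 20 µg/mL Hoechst-33258 for 30 min in the dark, then PBS-washed three times and viewed by fluorescence microscopy under UV excitation. Apoptotic cells were scored by nuclear condensation and fragmentation.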
# MGC-803 [4] = test: Cell cycle arrest in human MGC803 cells assessed as accumulation at G1 phase at 0.25 uM after 48 hrs by propidium iodide staining-based flow cytometric method (reference value: 60.55%); assay type: functional
# MGC-803 [5] = test: Induction of apoptosis in human MGC803 cells assessed as early apoptotic cells at 0.5 uM after 48 hrs by Annexin-V/propidium iodide staining based flow cytometric analysis (reference value: 3.4%); assay type: functional
# MGC-803 [6] = test: Induction of apoptosis in human MGC803 cells assessed as necrotic cells at 0.1 uM after 48 hrs by Annexin-V/propidium iodide staining based flow cytometric analysis (reference value: 0.1%); assay type: functional
# MGC-803 [7] = test: Induction of apoptosis in human MGC803 cells assessed as formation of apoptotic bodies up to 0.5 uM after 48 hrs by Hoechst 33258 staining based fluorescence microscopic method; assay type: functional, cell-based; in short: as §2
# MGC-803 [8] = test: Induction of apoptosis in human MGC803 cells assessed as late apoptotic cells at 0.25 uM after 48 hrs by Annexin-V/propidium iodide staining based flow cytometric analysis (reference value: 0.3%); assay type: functional
# MGC-803 [9] = test: Cell cycle arrest in human MGC803 cells assessed as accumulation at S phase at 0.1 uM after 48 hrs by propidium iodide staining-based flow cytometric method (reference value: 28.84%); assay type: functional
# MGC-803 [10] = test: Induction of apoptosis in human MGC803 cells assessed as viable cells at 0.25 uM after 48 hrs by Annexin-V/propidium iodide staining based flow cytometric analysis (reference value: 96.1%); assay type: functional; conditions: MGC-803, 48 h, read-out: Activity
# MGC-803 [11] = test: Antiproliferative activity against human MGC803 cells after 24 hrs by MTT assay; assay type: functional, cell-based; conditions: MGC-803, 24 h
# MGC-803 [12] = test: Down regulation of N-cadherin protein expression in human MGC803 cells up to 0.5 uM after 48 hrs by Western blot analysis; assay type: functional, cell-based
# In short: (§3)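 Treated MGC-803 cells were lysed on ice for 30 min in NP-40/SDS/deoxycholate/PMSF buffer. Equal protein was separated by SDS-PAGE and transferred to 0.22 µm nitrocellulose. Membranes were blocked 2 h in 5% nonfat milk/PBS, probed with primary antibody at 4°C overnight, then incubated with secondary antibody for 2 h.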
# GES1 = test: Cytotoxicity against human GES-1 cells after 72 hrs by MTT assay; assay type: cell-based; conditions: GES1, 72 h; in short: as §1
# MGC-803 [13] = test: Cell cycle arrest in human MGC803 cells assessed as accumulation at S phase after 48 hrs by propidium iodide staining-based flow cytometric method; assay type: functional
# MGC-803 [14] = test: Potency index, ratio of 3-AP IC50 to test compound IC50 for human MGC803 cells after 72 hrs by MTT assay; assay type: functional
# MGC-803 [15] = test: Induction of apoptosis in human MGC803 cells assessed as early apoptotic cells at 0.1 uM after 48 hrs by Annexin-V/propidium iodide staining based flow cytometric analysis (reference value: 3.4%); assay type: functional
# MGC-803 [16] = test: Induction of apoptosis in human MGC803 cells assessed as up-regulation of Bax expression after 48 hrs by Western blot analysis; assay type: functional, cell-based; in short: as §3
# MGC-803 [17] = test: Cell cycle arrest in human MGC803 cells assessed as accumulation at G2 phase at 0.5 uM after 48 hrs by propidium iodide staining-based flow cytometric method (reference value: 10.60%); assay type: functional
# MGC-803 [18] = test: Cell cycle arrest in human MGC803 cells assessed as accumulation at S phase at 0.25 uM after 48 hrs by propidium iodide staining-based flow cytometric method (reference value: 28.84%); assay type: functional
# MGC-803 [19] = test: Antimigratory activity against human MGC803 cells after 48 hrs by Hoechst 33258 staining based transwell assay; assay type: functional, cell-based
# In short: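 This was a transwell migration set-up. MGC-803 cells in medium with 1% FBS and varied compound concentrations went into the upper chamber, with 20% FBS medium below. After 48 h, chambers were PBS-washed and migrated cells were methanol-fixed. They were stained with 20 µg/mL Hoechst-33258 for 30 min in the dark and imaged on a high-content system.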
# MGC-803 [20] = test: Induction of apoptosis in human MGC803 cells assessed as viable cells at 0.1 uM after 48 hrs by Annexin-V/propidium iodide staining based flow cytometric analysis (reference value: 96.1%); assay type: functional; conditions: MGC-803, 48 h, read-out: Activity
# MGC-803 [21] = test: Cell cycle arrest in human MGC803 cells assessed as accumulation at G1 phase at 0.5 uM after 48 hrs by propidium iodide staining-based flow cytometric method (reference value: 60.55%); assay type: functional
# MGC-803 [22] = test: Induction of apoptosis in human MGC803 cells assessed as down regulation of Bcl-2 expression after 48 hrs by Western blot analysis; assay type: functional, cell-based; in short: as §3
# MGC-803 [23] = test: Cell cycle arrest in human MGC803 cells assessed as accumulation at G2 phase at 0.25 uM after 48 hrs by propidium iodide staining-based flow cytometric method (reference value: 10.60%); assay type: functional
# MGC-803 [24] = test: Cell cycle arrest in human MGC803 cells assessed as accumulation at S phase at 0.5 uM after 48 hrs by propidium iodide staining-based flow cytometric method (reference value: 28.84%); assay type: functional
# MGC-803 [25] = test: Anticlonogenic activity against human MGC803 cells at 0.1 to 0.5 uM after 7 to 14 days by crystal violet staining based assay; assay type: functional, cell-based
# In short: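 MGC-803 cells were seeded at about 1×10^3 per well and left 24 h, then grown 14 days in fresh medium with varied compound concentrations. Cells were PBS-washed, fixed in 4% paraformaldehyde for 30 min, and stained with 1% crystal violet for 30 min at 37°C before colonies were washed clear.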
# MGC-803 [26] = test: Induction of apoptosis in human MGC803 cells assessed as early apoptotic cells at 0.25 uM after 48 hrs by Annexin-V/propidium iodide staining based flow cytometric analysis (reference value: 3.4%); assay type: functional
# MGC-803 [27] = test: Induction of apoptosis in human MGC803 cells assessed as cell rounding up to 0.5 uM after 48 hrs by Hoechst 33258 staining based fluorescence microscopic method; assay type: functional; in short: as §2
# MGC-803 [28] = test: Induction of apoptosis in human MGC803 cells assessed as late apoptotic cells at 0.1 uM after 48 hrs by Annexin-V/propidium iodide staining based flow cytometric analysis (reference value: 0.3%); assay type: functional
# MGC-803 [29] = test: Cell cycle arrest in human MGC803 cells assessed as accumulation at G1 phase at 0.1 uM after 48 hrs by propidium iodide staining-based flow cytometric method (reference value: 60.55%); assay type: functional
# MGC-803 [30] = test: Induction of apoptosis in human MGC803 cells after 48 hrs by Annexin-V/propidium iodide staining based flow cytometric analysis; assay type: functional, cell-based
# MGC-803 [31] = test: Antiproliferative activity against human MGC803 cells after 48 hrs by MTT assay; assay type: functional, cell-based; conditions: MGC-803, 48 h
# MGC-803 [32] = test: Induction of apoptosis in human MGC803 cells assessed as necrotic cells at 0.25 uM after 48 hrs by Annexin-V/propidium iodide staining based flow cytometric analysis (reference value: 0.1%); assay type: functional
# MGC-803 [33] = test: Induction of apoptosis in human MGC803 cells assessed as viable cells at 0.5 uM after 48 hrs by Annexin-V/propidium iodide staining based flow cytometric analysis (reference value: 96.1%); assay type: functional; conditions: MGC-803, 48 h, read-out: Activity
# MGC-803 [34] = test: Up-regulation of E-cadherin protein expression in human MGC803 cells up to 0.5 uM after 48 hrs by Western blot analysis; assay type: functional, cell-based; in short: as §3
# MGC-803 [35] = test: Anti-invasive activity against human MGC803 cells after 48 hrs by Hoechst 33258 staining based matrigel coated transwell assay; assay type: functional, cell-based
# In short: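 This was an invasion variant of the transwell assay, with the upper chamber precoated with Matrigel. MGC-803 cells in 1% FBS medium with varied compound concentrations were placed above 20% FBS medium. After 48 h, cells were methanol-fixed, stained with 20 µg/mL Hoechst-33258 for 30 min in the dark, and imaged.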
# MGC-803 [36] = test: Antimigratory activity against human MGC803 cells after 48 hrs by wound healing assay; assay type: functional, cell-based
# In short: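 Confluent monolayers were scratched with a sterile pipette tip and PBS-washed. Cells were then cultured in medium containing only 1% FBS with varied compound concentrations for 48 h. Wounds were photographed under an inverted microscope at 0 h and 48 h.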
# MGC-803 [37] = test: Induction of apoptosis in human MGC803 cells assessed as necrotic cells at 0.5 uM after 48 hrs by Annexin-V/propidium iodide staining based flow cytometric analysis (reference value: 0.1%); assay type: functional
# MGC-803 [38] = test: Cell cycle arrest in human MGC803 cells assessed as accumulation at G2 phase at 0.1 uM after 48 hrs by propidium iodide staining-based flow cytometric method (reference value: 10.60%); assay type: functional
compound,measurement,setting,value
Oc1c(Br)cc(Br)cc1/C=N/NC(=S)N1CCOCC1,IC50,MCF7,> 64 µM
same,IC50,SMMC-7721,32.6 µM
same,IC50,MGC-803 [1],20.4 µM
C/C(=N\NC(=S)N1CCOCC1)c1ccccc1N,IC50,MCF7,> 64 µM
same,IC50,SMMC-7721,> 64 µM
same,IC50,MGC-803 [1],> 64 µM
C/C(=N\NC(=S)N1CCOCC1)c1cc(Cl)ccc1O,IC50,MCF7,29.2 µM
same,IC50,SMMC-7721,> 64 µM
same,IC50,MGC-803 [1],3.06 µM
Oc1ccc2ccccc2c1/C=N/NC(=S)N1CCOCC1,IC50,MCF7,> 64 µM
same,IC50,SMMC-7721,44.9 µM
same,IC50,MGC-803 [1],> 64 µM
COc1cc(/C=N/NC(=S)N2CCOCC2)cc(OC)c1OC,IC50,MCF7,> 64 µM
same,IC50,SMMC-7721,> 64 µM
same,IC50,MGC-803 [1],> 64 µM
CC(C)(C)OC(=O)N1CCN(C(=S)N/N=C/c2ccccc2O)CC1,IC50,MCF7,41.9 µM
same,IC50,SMMC-7721,27.3 µM
same,IC50,MGC-803 [1],10.2 µM
COc1ccc(/C=N/NC(=S)N2CCOCC2)c(O)c1,IC50,MCF7,> 64 µM
same,IC50,SMMC-7721,38.3 µM
same,IC50,MGC-803 [1],56.1 µM
Oc1ccccc1/C=N/NC(=S)N1CCOCC1,IC50,MCF7,> 64 µM
same,IC50,SMMC-7721,37.3 µM
same,IC50,MGC-803 [1],29.2 µM
C/C(=N\NC(=S)Nc1ccccc1)c1cc(Cl)ccc1O,Activity,MGC-803 [2],2.3%
same,Activity,MGC-803 [3],Active
same,Activity,MGC-803 [4],53.93%
same,Activity,MGC-803 [5],30%
same,Activity,MGC-803 [6],0.1%
same,Activity,MGC-803 [7],Active
same,IC50,MCF7,9.99 µM
same,Activity,MGC-803 [8],1.3%
same,Activity,MGC-803 [9],32.82%
same,viability at 0.25 µM,MGC-803 [10],83.5%
same,IC50,MGC-803 [11],> 64 µM
same,Activity,MGC-803 [12],Active
same,IC50,GES1,27.9 µM
same,Activity,MGC-803 [13],Dose-dependent effect
same,Ratio IC50,MGC-803 [14],10
same,Activity,MGC-803 [15],10.5%
same,Activity,MGC-803 [16],Dose-dependent effect
same,Activity,MGC-803 [17],0%
same,Activity,MGC-803 [18],46.07%
same,Activity,MGC-803 [19],Dose-dependent effect
same,viability at 0.1 µM,MGC-803 [20],89%
same,Activity,MGC-803 [21],48.15%
same,Activity,MGC-803 [22],Dose-dependent effect
same,Activity,MGC-803 [23],0%
same,Activity,MGC-803 [24],51.85%
same,Activity,MGC-803 [25],Active
same,Activity,MGC-803 [26],15.1%
same,Activity,MGC-803 [27],Active
same,Activity,MGC-803 [28],0.4%
same,Activity,MGC-803 [29],57.45%
same,Activity,MGC-803 [30],Dose-dependent effect
same,IC50,SMMC-7721,19.2 µM
same,IC50,MGC-803 [31],9.22 µM
same,IC50,MGC-803 [1],0.93 µM
same,Activity,MGC-803 [32],0.2%
same,viability at 0.5 µM,MGC-803 [33],67.4%
same,Activity,MGC-803 [34],Active
same,Activity,MGC-803 [35],Dose-dependent effect
same,Activity,MGC-803 [36],Dose-dependent effect
same,Activity,MGC-803 [37],0.3%
same,Activity,MGC-803 [38],9.73%
